Experiments:
[1] = Dissociation constant, pKa of the compound; type: physicochemical
[2] = Solubility in 100 mM phosphate buffer at pH 7.0; type: physicochemical
[3] = Inhibition of Plasmodium falciparum thioredoxin reductase at pH 7.4
Procedure, shortened: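 Recombinant P. falciparum TrxR, at 25°C in 100 mM potassium phosphate, 2 mM EDTA (pH 7.4). Cognate-substrate reaction was run with 10 mU/ml enzyme, NADPH and P. falciparum thioredoxin 1 as substrate. IC50 taken as Ki, assuming noncompetitive inhibition.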

[4] = target: T1, Dihydrolipoyl dehydrogenase, mitochondrial (Sus scrofa, UniProt P09623); test: Inhibition of pig recombinant dihydrolipoamide dehydrogenase at pH 7.3
T1 sequence (P09623 whole entry): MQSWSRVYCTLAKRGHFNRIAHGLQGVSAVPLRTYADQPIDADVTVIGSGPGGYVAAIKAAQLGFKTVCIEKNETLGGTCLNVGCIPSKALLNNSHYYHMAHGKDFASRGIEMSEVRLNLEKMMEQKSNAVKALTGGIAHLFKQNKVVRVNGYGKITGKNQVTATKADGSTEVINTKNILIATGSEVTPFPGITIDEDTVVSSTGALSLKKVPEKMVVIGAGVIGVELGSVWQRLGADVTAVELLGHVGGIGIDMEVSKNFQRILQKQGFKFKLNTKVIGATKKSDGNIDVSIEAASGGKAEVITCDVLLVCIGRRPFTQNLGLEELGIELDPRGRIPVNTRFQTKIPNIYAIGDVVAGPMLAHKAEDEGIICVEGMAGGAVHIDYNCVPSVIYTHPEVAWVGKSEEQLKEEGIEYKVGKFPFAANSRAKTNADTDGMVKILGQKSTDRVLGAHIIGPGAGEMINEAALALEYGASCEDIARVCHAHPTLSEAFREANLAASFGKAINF

[5] = target: T2, Thioredoxin reductase 1, cytoplasmic (Homo sapiens, UniProt Q16881); test: Inhibition of human recombinant TrxR1 at pH 7.4
T2 sequence (Q16881 whole entry): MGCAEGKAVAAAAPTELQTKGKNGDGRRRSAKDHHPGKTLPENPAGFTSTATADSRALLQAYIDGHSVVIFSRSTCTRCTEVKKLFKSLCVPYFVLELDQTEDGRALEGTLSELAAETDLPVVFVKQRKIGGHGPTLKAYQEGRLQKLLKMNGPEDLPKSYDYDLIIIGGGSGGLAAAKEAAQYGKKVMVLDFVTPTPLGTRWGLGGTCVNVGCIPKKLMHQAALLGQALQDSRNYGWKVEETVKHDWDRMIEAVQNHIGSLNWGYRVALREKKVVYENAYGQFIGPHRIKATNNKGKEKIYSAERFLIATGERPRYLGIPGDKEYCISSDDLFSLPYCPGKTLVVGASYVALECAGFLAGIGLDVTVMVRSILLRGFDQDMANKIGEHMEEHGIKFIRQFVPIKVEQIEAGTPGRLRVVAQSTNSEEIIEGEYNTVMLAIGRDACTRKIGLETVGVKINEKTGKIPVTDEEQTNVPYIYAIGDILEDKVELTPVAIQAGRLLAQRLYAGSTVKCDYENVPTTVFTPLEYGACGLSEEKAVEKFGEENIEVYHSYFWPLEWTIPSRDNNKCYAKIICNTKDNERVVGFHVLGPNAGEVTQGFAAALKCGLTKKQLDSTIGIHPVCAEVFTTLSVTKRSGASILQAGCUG
Procedure, shortened: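 Human TrxR (recombinant, or from placenta) was assayed at 10 mU/ml, 25°C, with its physiological substrate. The buffer was 100 mM potassium phosphate and 2 mM EDTA at pH 7.4, with NADPH as reductant. Routine measurements used His-tagged human thioredoxin 1 Cys73Ser. MB came from stocks in water. IC50 values were treated as Ki, assuming noncompetitive inhibition.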

[6] = Stability at pH 5.0; type: physicochemical; conditions: buffer
[7] = Inhibition of human recombinant glutathione reductase C58A mutant expressed in Escherichia coli SG5 at pH 6.9
[8] = Inhibition of human recombinant glutathione reductase C58A/C63A mutant expressed in Escherichia coli SG5 at pH 6.9
[9] = target: T3, Glutathione reductase, mitochondrial (Homo sapiens, UniProt P00390); test: Inhibition of human recombinant glutathione reductase at pH 6.9
T3 sequence (P00390 whole entry): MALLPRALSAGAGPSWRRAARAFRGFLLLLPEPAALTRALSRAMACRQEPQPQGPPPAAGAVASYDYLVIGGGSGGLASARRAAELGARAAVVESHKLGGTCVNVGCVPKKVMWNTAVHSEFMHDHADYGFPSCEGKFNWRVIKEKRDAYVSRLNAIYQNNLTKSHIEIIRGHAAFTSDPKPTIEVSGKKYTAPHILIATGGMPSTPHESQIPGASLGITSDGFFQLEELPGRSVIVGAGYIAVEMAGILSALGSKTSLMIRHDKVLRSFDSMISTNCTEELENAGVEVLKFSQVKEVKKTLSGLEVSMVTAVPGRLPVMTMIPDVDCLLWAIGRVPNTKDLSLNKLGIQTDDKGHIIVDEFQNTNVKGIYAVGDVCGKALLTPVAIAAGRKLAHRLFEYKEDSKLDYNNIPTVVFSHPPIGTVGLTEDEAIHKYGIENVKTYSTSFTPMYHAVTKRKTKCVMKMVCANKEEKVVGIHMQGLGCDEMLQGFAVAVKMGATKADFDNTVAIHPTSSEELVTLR
Procedure, shortened: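 Recombinant human GR was assayed with its physiological disulfide substrate at 10 mU/ml enzyme and 25°C. The buffer was 47 mM potassium phosphate, 1 mM EDTA and 200 mM KCl at pH 6.9, with NADPH as reductant. MB came from stocks in water. IC50 values were treated as Ki, assuming noncompetitive inhibition.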

Plasmodium falciparum = test: Antiplasmodial activity after 42 hrs against chloroquine-resistant Plasmodium falciparum K1 treated for 6 hrs by Giemsa stain; type: functional, organism-based
[10] = Inhibition of human recombinant glutathione reductase C63A mutant expressed in Escherichia coli SG5 at pH 6.9
Albumin = Albumin (Bos taurus, UniProt P02769); test: Binding affinity to bovine serum albumin by fluorescence spectroscopy; type: ADME; conditions: read-out: Kdiss
Chain of Albumin (P02769 whole entry): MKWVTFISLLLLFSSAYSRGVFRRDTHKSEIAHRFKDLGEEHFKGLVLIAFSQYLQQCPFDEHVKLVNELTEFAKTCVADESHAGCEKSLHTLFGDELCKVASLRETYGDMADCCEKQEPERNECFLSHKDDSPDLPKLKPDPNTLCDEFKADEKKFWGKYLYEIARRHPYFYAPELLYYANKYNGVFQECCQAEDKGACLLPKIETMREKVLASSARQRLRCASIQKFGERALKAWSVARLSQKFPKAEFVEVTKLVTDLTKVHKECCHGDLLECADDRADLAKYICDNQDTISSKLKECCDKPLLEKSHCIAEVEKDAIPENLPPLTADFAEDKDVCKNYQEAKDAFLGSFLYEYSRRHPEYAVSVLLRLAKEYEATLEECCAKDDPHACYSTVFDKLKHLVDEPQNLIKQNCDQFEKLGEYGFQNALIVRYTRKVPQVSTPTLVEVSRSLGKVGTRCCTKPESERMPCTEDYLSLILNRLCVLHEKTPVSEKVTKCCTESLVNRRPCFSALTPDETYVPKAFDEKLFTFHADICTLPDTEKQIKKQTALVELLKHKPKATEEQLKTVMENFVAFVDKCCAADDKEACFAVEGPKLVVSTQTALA

[11] = target: T4, Dihydrolipoyl dehydrogenase (Plasmodium falciparum, UniProt Q6KCB6); test: Inhibition of Plasmodium falciparum recombinant dihydrolipoamide dehydrogenase at pH 7.3
T4 sequence (Q6KCB6 whole entry): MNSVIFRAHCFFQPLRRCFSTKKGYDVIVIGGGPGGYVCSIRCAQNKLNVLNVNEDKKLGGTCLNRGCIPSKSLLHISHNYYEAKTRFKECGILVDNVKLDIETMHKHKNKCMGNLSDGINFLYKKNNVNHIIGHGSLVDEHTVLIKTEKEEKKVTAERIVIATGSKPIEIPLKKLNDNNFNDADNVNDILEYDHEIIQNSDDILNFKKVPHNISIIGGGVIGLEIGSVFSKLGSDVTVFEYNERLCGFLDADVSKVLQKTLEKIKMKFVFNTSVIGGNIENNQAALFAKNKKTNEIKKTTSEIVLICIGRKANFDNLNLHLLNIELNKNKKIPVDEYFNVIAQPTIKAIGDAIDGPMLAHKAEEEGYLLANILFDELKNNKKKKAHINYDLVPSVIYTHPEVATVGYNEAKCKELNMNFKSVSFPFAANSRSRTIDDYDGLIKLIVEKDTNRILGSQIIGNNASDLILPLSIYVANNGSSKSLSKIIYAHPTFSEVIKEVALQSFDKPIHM

[12] = Inhibition of Plasmodium falciparum glutathione reductase at pH 6.9
Procedure, shortened: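 Recombinant P. falciparum GR, assayed at 25°C in 47 mM potassium phosphate, 1 mM EDTA, 200 mM KCl (pH 6.9). Physiological GSSG reduction was run with 10 mU/ml enzyme and NADPH. IC50 values were taken as Ki, assuming noncompetitive inhibition.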

| SMILES | pKa [1] | solubility [2] [µM] | IC50 [3] [µM] | IC50 [4] [µM] | IC50 [5] [µM] | Stability [6] | IC50 [7] | IC50 [8] | IC50 [9] [µM] | EC50 (Plasmodium falciparum) [µM] | IC50 [10] | Kd (Albumin) [µM] | IC50 [11] [µM] | IC50 [12] [µM] |
| --- | --- | --- | --- | --- | --- | --- | --- | --- | --- | --- | --- | --- | --- | --- |
| CN(C)c1ccc2c(c1)Sc1cc(N(C)C)ccc1N2 [HYDROMETHYLTHIONINE] | 4.5 | < 50 | – | – | – | – | – | – | – | – | – | – | – | – |
| CN(C)c1ccc2nc3ccc(N(C)C)cc3[s+]c2c1.[Cl-] [METHYLENE BLUE ANHYDROUS] | – | – | 59 | > 1000 | 30 | Stable | Not Active | Not Active | 16.4 | 0.0065 | Not Active | 2.9 | > 1000 | 5.4 |
